Results: ChEMBL document CHEMBL4138126, “Synthesis, antiproliferative, anti-tubulin activity, and docking study of new 1,2,4-triazoles as potential combretastatin analogues” (Eur J Med Chem, 2017)

Columns and labels:
HL-60 = assay: Cytotoxicity in human HL60 cells assessed as reduction in cell viability incubated for 48 hrs by MTT assay; assay type: functional, cell-based; conditions: HL-60, 48 h
Method in brief: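 HepG2 and HL60 (ATCC) grown in DMEM with 10% FBS, 2 mM L-glutamine, penicillin/streptomycin, amphotericin B at 37 °C, 5% CO2. Samples dissolved in DMSO, diluted thousandfold in assay. Cells seeded in serum-free medium, treated with serial concentrations 48 h; MTT 4 h, formazan dissolved in acidified isopropanol, A570. Triplicates averaged; viability relative to untreated/vehicle control.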

HL-60(TB) = assay: Growth inhibition of human HL-60(TB) cells assessed as cell growth at 10 uM after 48 hrs by sulforhodamine B assay; assay type: functional; conditions: HL-60, 48 h, read-out: Activity
Method in brief: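 Screened by the NCI in its 60-cell-line panel covering nine cancer types, including leukemia. Compounds were added at a single concentration, and the cultures were incubated for 48 h. Results are reported as percent growth inhibition.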

MOLT-4 = assay: Growth inhibition of human MOLT4 cells assessed as cell growth at 10 uM after 48 hrs by sulforhodamine B assay; assay type: functional; conditions: MOLT-4, 48 h, read-out: Activity
Method in brief: (§1)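 NCI 60-cell-line panel screen (nine cancer types). Compounds added at single concentration 10^-5 M, cultures incubated 48 h; growth inhibition percentages reported.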

SR = assay: Growth inhibition of human SR cells assessed as cell growth at 10 uM after 48 hrs by sulforhodamine B assay; assay type: functional; conditions: read-out: Activity
Method in brief: (§2)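 NCI 60-cell-line panel from nine tumour types (leukaemia, lung, colon, CNS, melanoma, ovarian, renal, prostate, breast). Each compound was added at one single concentration, and cultures were incubated for 48 h. Results are reported as percent growth inhibition.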

A549 = assay: Growth inhibition of human A549/ATCC cells assessed as cell growth at 10 uM after 48 hrs by sulforhodamine B assay; assay type: functional; conditions: A549, 48 h, read-out: Activity; method in brief: as §1
EKVX = assay: Growth inhibition of human EKVX cells assessed as cell growth at 10 uM after 48 hrs by sulforhodamine B assay; assay type: functional; conditions: read-out: Activity; method in brief: as §1
HOP-62 = assay: Growth inhibition of human HOP62 cells assessed as cell growth at 10 uM after 48 hrs by sulforhodamine B assay; assay type: functional; conditions: HOP-62, 48 h, read-out: Activity; method in brief: as §1
NCI-H322M = assay: Growth inhibition of human NCI-H322M cells assessed as cell growth at 10 uM after 48 hrs by sulforhodamine B assay; assay type: functional; conditions: read-out: Activity; method in brief: as §1
NCI-H460 = assay: Growth inhibition of human NCI-H460 cells assessed as cell growth at 10 uM after 48 hrs by sulforhodamine B assay; assay type: functional; conditions: NCI-H460, 48 h, read-out: Activity; method in brief: as §1
COLO 205 = assay: Growth inhibition of human COLO205 cells assessed as cell growth at 10 uM after 48 hrs by sulforhodamine B assay; assay type: functional; conditions: COLO 205, 48 h, read-out: Activity; method in brief: as §1
HCT-116 = assay: Growth inhibition of human HCT116 cells assessed as cell growth at 10 uM after 48 hrs by sulforhodamine B assay; assay type: functional; conditions: HCT-116, 48 h, read-out: Activity; method in brief: as §1
SF-268 = assay: Growth inhibition of human SF268 cells assessed as cell growth at 10 uM after 48 hrs by sulforhodamine B assay; assay type: functional; conditions: SF-268, 48 h, read-out: Activity; method in brief: as §1
U-251 = assay: Growth inhibition of human U251 cells assessed as cell growth at 10 uM after 48 hrs by sulforhodamine B assay; assay type: functional; conditions: U-251, 48 h, read-out: Activity; method in brief: as §2
UACC-257 = assay: Growth inhibition of human UACC257 cells assessed as cell growth at 10 uM after 48 hrs by sulforhodamine B assay; assay type: functional; conditions: UACC-257, 48 h, read-out: Activity; method in brief: as §2
IGROV-1 = assay: Growth inhibition of human IGROV1 cells assessed as cell growth at 10 uM after 48 hrs by sulforhodamine B assay; assay type: functional; conditions: IGROV-1, 48 h, read-out: Activity; method in brief: as §1
OVCAR-8 = assay: Growth inhibition of human OVCAR8 cells assessed as cell growth at 10 uM after 48 hrs by sulforhodamine B assay; assay type: functional; conditions: OVCAR-8, 48 h, read-out: Activity; method in brief: as §1
ACHN = assay: Growth inhibition of human ACHN cells assessed as cell growth at 10 uM after 48 hrs by sulforhodamine B assay; assay type: functional; conditions: read-out: Activity; method in brief: as §1
CAKI-1 = assay: Growth inhibition of human CAKI-1 cells assessed as cell growth at 10 uM after 48 hrs by sulforhodamine B assay; assay type: functional; conditions: CAKI-1, 48 h, read-out: Activity; method in brief: as §1
TK-10 = assay: Growth inhibition of human TK10 cells assessed as cell growth at 10 uM after 48 hrs by sulforhodamine B assay; assay type: functional; conditions: TK-10, 48 h, read-out: Activity; method in brief: as §2
UO-31 = assay: Growth inhibition of human UO31 cells assessed as cell growth at 10 uM after 48 hrs by sulforhodamine B assay; assay type: functional; conditions: UO-31, 48 h, read-out: Activity; method in brief: as §2
MDA-MB-231 = assay: Growth inhibition of human MDA-MB-231 cells assessed as cell growth at 10 uM after 48 hrs by sulforhodamine B assay; assay type: functional; conditions: MDA-MB-231, 48 h, read-out: Activity; method in brief: as §1
Hs-578T = assay: Growth inhibition of human Hs 578T cells assessed as cell growth at 10 uM after 48 hrs by sulforhodamine B assay; assay type: functional; conditions: read-out: Activity; method in brief: as §1
BT-549 = assay: Growth inhibition of human BT549 cells assessed as cell growth at 10 uM after 48 hrs by sulforhodamine B assay; assay type: functional; conditions: BT-549, 48 h, read-out: Activity; method in brief: as §1
MDA-MB-468 = assay: Growth inhibition of human MDA-MB-468 cells assessed as cell growth at 10 uM after 48 hrs by sulforhodamine B assay; assay type: functional; conditions: MDA-MB-468, 48 h, read-out: Activity; method in brief: as §1
HepG2 = assay: Inhibition of beta tubulin polymerisation in human HepG2 cells incubated for 2 hrs using TMB substrate by ELISA relative to untreated control; assay type: cell-based; parameters: concentration or dose not given beside the values; conditions: dose or concentration not given here
[1] = Inhibition of beta tubulin polymerisation in human HepG2 cells incubated for 2 hrs using TMB substrate by ELISA; assay type: cell-based; conditions: HepG2, 2 h
K562 = assay: Growth inhibition of human K562 cells assessed as cell growth at 10 uM after 48 hrs by sulforhodamine B assay; assay type: functional; conditions: K562, 48 h, read-out: Activity; method in brief: as §1
HCC 2998 = assay: Growth inhibition of human HCC2998 cells assessed as cell growth at 10 uM after 48 hrs by sulforhodamine B assay; assay type: functional; conditions: HCC 2998, 48 h, read-out: Activity; method in brief: as §1
SK-MEL-28 = assay: Growth inhibition of human SK-MEL-28 cells assessed as cell growth at 10 uM after 48 hrs by sulforhodamine B assay; assay type: functional; conditions: SK-MEL-28, 48 h, read-out: Activity; method in brief: as §1
SK-MEL-5 = assay: Growth inhibition of human SK-MEL-5 cells assessed as cell growth at 10 uM after 48 hrs by sulforhodamine B assay; assay type: functional; conditions: SK-MEL-5, 48 h, read-out: Activity; method in brief: as §1
UACC-62 = assay: Growth inhibition of human UACC62 cells assessed as cell growth at 10 uM after 48 hrs by sulforhodamine B assay; assay type: functional; conditions: UACC-62, 48 h, read-out: Activity; method in brief: as §2
SN12C = assay: Growth inhibition of human SN12C cells assessed as cell growth at 10 uM after 48 hrs by sulforhodamine B assay; assay type: functional; conditions: read-out: Activity; method in brief: as §2

Row | SMILES | IC50 (HL-60) | growth at 10 µM (HL-60(TB)) | growth at 10 µM (MOLT-4) | growth at 10 µM (SR) | growth at 10 µM (A549) | growth at 10 µM (EKVX) | growth at 10 µM (HOP-62) | growth at 10 µM (NCI-H322M) | growth at 10 µM (NCI-H460) | growth at 10 µM (COLO 205) | growth at 10 µM (HCT-116) | growth at 10 µM (SF-268) | growth at 10 µM (U-251) | growth at 10 µM (UACC-257) | growth at 10 µM (IGROV-1) | growth at 10 µM (OVCAR-8) | growth at 10 µM (ACHN) | growth at 10 µM (CAKI-1) | growth at 10 µM (TK-10) | growth at 10 µM (UO-31) | further results
1 | CCOc1ccc(-n2nc(C(=O)Nc3cccc(OC)c3)nc2-c2cc(OC)c(OC)c(OC)c2)cc1 | 16.6 µM | 87.5% | 62.5% | 52.6% | 68.2% | 77.7% | 91.9% | 79.8% | 79.3% | 66.6% | 67.3% | 80.7% | 78.5% | 94.7% | 90.7% | 53.1% | 77.9% | 72.5% | 93.6% | 50.9% | growth at 10 µM (MDA-MB-231): 55.1%; growth at 10 µM (Hs-578T): 73.2%; growth at 10 µM (BT-549): 72.3%; growth at 10 µM (MDA-MB-468): 93.4%; inhibition (HepG2): 49.6%; IC50 [1]: 36.8 µM
2 | CCOc1ccc(-n2nc(C(=O)NCc3ccccc3OC)nc2-c2cc(OC)c(OC)c(OC)c2)cc1 | 0.6 µM | 19.1% | 0.38% | 35.9% | 34.5% | 41.3% | 62.2% | 52.4% | 30.5% | 30.3% | 25.3% | 54.1% | 42.5% | 62.7% | 43.7% | 43.7% | 19.6% | 25.9% | 46.5% | -2.66% | growth at 10 µM (K562): 22.1%; growth at 10 µM (HCC 2998): 57.5%; growth at 10 µM (SK-MEL-28): 36.6%; growth at 10 µM (SK-MEL-5): -1.22%; growth at 10 µM (UACC-62): 37%; growth at 10 µM (SN12C): 39.7%; growth at 10 µM (MDA-MB-231): 17.8%; growth at 10 µM (Hs-578T): 55.1%; growth at 10 µM (BT-549): 33.9%; growth at 10 µM (MDA-MB-468): 72.4%; inhibition (HepG2): 85.6%; IC50 [1]: 0.6 µM
3 | COc1cccc(-n2nc(C(=O)Nc3ccccc3)nc2-c2cc(OC)c(OC)c(OC)c2)c1 | > 100 µM | 121% | 105% | 93.9% | 92.4% | 91.2% | 83.8% | 81.1% | 107% | 104% | 91.3% | 88.6% | 93.6% | 103% | 93.1% | 101% | 93.8% | 73.6% | 53.2% | 61.6% | growth at 10 µM (K562): 121%; growth at 10 µM (HCC 2998): 87.3%; growth at 10 µM (SK-MEL-28): 96.6%; growth at 10 µM (SK-MEL-5): 93.8%; growth at 10 µM (UACC-62): 95.3%; growth at 10 µM (SN12C): 100%; growth at 10 µM (MDA-MB-231): 104%; growth at 10 µM (Hs-578T): 99.7%; growth at 10 µM (BT-549): 87.4%; growth at 10 µM (MDA-MB-468): 84.5%; inhibition (HepG2): 62.3%; IC50 [1]: 6.5 µM
4 | CCOc1ccc(-n2nc(C(=O)Nc3ccccc3)nc2-c2cc(OC)c(OC)c(OC)c2)cc1 | 1.28 µM | 32.9% | 42.9% | 17% | 41.4% | 53.2% | 55.7% | 67.6% | 27.9% | 22.1% | 21.2% | 76.5% | 36.1% | 66.4% | 55.1% | 61.6% | 62.8% | 51.6% | 72.5% | 37.7% | growth at 10 µM (MDA-MB-231): 43.9%; growth at 10 µM (Hs-578T): 39.6%; growth at 10 µM (BT-549): 60.9%; growth at 10 µM (MDA-MB-468): 42.5%; inhibition (HepG2): 42.7%; IC50 [1]: 41.8 µM
